Measured values of several laboratories.
Lines come from different studies, so protocols differ.
Cell line: PC-3
Effect on: cell growth or viability

Cc1cc(C)cc(COc2cc3c(cc2OCc2cc(C)cc(C)c2)[C@H]2C[C@](O)(Cc4cn(Cc5ccc(C#N)cc5)nn4)C[C@H](C)N2CC3)c1
IC50 (MTT): 0.371 µM

O=C(N/N=C/CN1CCCCC1)Nc1cc2c(Nc3ccc(F)c(Cl)c3)ncnc2cc1O[C@H]1CCOC1
IC50 (MTT; 72 h): 0.81 µM

CSc1cccc(NC(=O)C2CCCN(C(=O)c3cc(C(F)(F)F)cc(C(F)(F)F)c3)C2)c1 (centres unmarked)
inhibition (WST-1; 100 µM): 0%

O=C(CN1C(=O)/C(=C/c2cccc(O)c2)SC1=S)Nc1ccccc1
inhibition (MTT; 10 µM): 12.6%

COc1ccc(C(=O)/C=C/c2ccc(Cl)c(Cl)c2)cc1S(N)(=O)=O
inhibition (SRB; 10 µM): 90%

Cc1cc(C)cc(COc2cc3c(cc2OCc2cc(C)cc(C)c2)[C@H]2C[C@](O)(Cc4cn(Cc5ccc(-c6ccccc6)cc5)nn4)C[C@H](C)N2CC3)c1
IC50 (MTT): 0.206 µM

COc1cccc(Oc2ccccc2NC(=O)CNC(=O)c2cccc3ccccc23)c1
GI50 (SRB; 48 h): 0.282 µM

COc1cccc(NC(=O)CN2C(=O)/C(=C/C3CC3)SC2=S)c1
inhibition (MTT; 10 µM): 18.6%

O=C(Nc1cccc(Oc2ccccn2)c1)C1CCCN(C(=O)c2cc(C(F)(F)F)cc(C(F)(F)F)c2)C1 (centres unmarked)
inhibition (WST-1; 100 µM): 0%

COCCCOc1ccnc(COc2ccc(NC(=O)Nc3ccc(Cl)cc3)cc2)c1C
IC50 (MTT; 72 h): > 100 µM

O=C(CN1C(=O)/C(=C/c2ccccc2O)SC1=S)Nc1ccccc1
inhibition (MTT; 10 µM): 36.2%

COc1cc2ncnc(Nc3ccc(F)c(Cl)c3)c2cc1NC(=O)N/N=C/c1cccn1CCCN1CCCC1
IC50 (MTT; 72 h): 1.56 µM

O=C(CN1C(=O)/C(=C/c2cccc(Cl)c2)SC1=S)Nc1ccccc1
inhibition (MTT; 10 µM): 21%

CN1CCN(C/C=N/NC(=O)Nc2cc3c(Nc4ccc(F)c(Cl)c4)ncnc3cc2O[C@H]2CCOC2)CC1
IC50 (MTT; 72 h): 1.83 µM

Cc1c(OCC(F)(F)F)ccnc1COc1ccc(NC(=O)Nc2ccc(Cl)c(C(F)(F)F)c2)cc1
IC50 (MTT; 72 h): 54.2 µM

O=C(Nc1cccc(Oc2ccccc2)c1)C1CCCN(C(=O)c2cccc(-c3ccco3)c2)C1 (centres unmarked)
inhibition (WST-1; 100 µM): 0%

COc1ccccc1/C=C/C(=O)c1ccc(OC)c(S(N)(=O)=O)c1
GI50 (SRB; 48 h): 4.8 µM

COc1cc2c(c(OC)c1OC)-c1ccc(OC)c(=O)cc1[C@@H](NC(C)=O)CC2
inhibition (MTT; 10 µM): 58.6%

COc1ccc(C(=O)/C=C/c2cc3c(cc2Br)OCO3)cc1S(N)(=O)=O
GI50 (SRB; 48 h): 6.8 µM

COc1ccnc(COc2ccc(NC(=O)Nc3ccc(Cl)c(C(F)(F)F)c3)cc2)c1OC
IC50 (MTT; 72 h): > 100 µM

COc1cc2ncnc(Nc3ccc(F)c(Cl)c3)c2cc1NC(=O)N/N=C/c1cccn1CCCN1CCCCC1
IC50 (MTT; 72 h): 1.06 µM

COc1ccc(C(=O)/C=C/c2ccc3ccccc3c2)cc1S(N)(=O)=O
inhibition (SRB; 10 µM): 112%

COc1cc2ncnc(Nc3ccc(F)c(Cl)c3)c2cc1NC(=O)N/N=C/CN1CCCCC1
IC50 (MTT; 72 h): 5.76 µM

COc1cccc(NC(=O)CN2C(=O)/C(=C/c3ccccc3)SC2=S)c1
inhibition (MTT; 10 µM): 17.8%

COc1ccc(-c2ccc(-c3ccc(C(=N)N)nc3)s2)cc1Cl
GI50: 1.78 µM

O=C(CN1C(=O)/C(=C/c2cccc([N+](=O)[O-])c2)SC1=S)Nc1ccccc1
inhibition (MTT; 10 µM): 17.6%

C/C=C/C(=O)Nc1ccc(CCn2cc(C[C@@]3(O)C[C@@H]4c5cc(OCc6cc(C)cc(C)c6)c(OCc6cc(C)cc(C)c6)cc5CCN4[C@@H](C)C3)nn2)cc1
IC50 (MTT): 0.273 µM

CCN(CC)C/C=N/NC(=O)Nc1cc2c(Nc3ccc(F)c(Cl)c3)ncnc2cc1OC
IC50 (MTT; 72 h): 4.4 µM

CC(C)c1ccc(/C=C2\SC(=S)N(CC(=O)Nc3ccccc3)C2=O)cc1
inhibition (MTT; 10 µM): 29%

Cc1cc(C)cc(COc2cc3c(cc2OCc2cc(C)cc(C)c2)[C@H]2C[C@](O)(Cc4cn(CC5CC5)nn4)C[C@H](C)N2CC3)c1
IC50 (MTT): 0.302 µM

O=C(N/N=C/c1cccn1CCCN1CCOCC1)Nc1cc2c(Nc3ccc(F)c(Cl)c3)ncnc2cc1O[C@H]1CCOC1
IC50 (MTT; 72 h): 6.32 µM

CSc1cccc(NC(=O)C2CCCN(C(=O)c3cccc(-c4ccco4)c3)C2)c1 (centres unmarked)
inhibition (WST-1; 100 µM): 0%
